# Reference: ChEMBL document CHEMBL4033712, “Synthesis and biological evaluation of new C-12(α/β)-(N-) sulfamoyl-phenylamino-14-deoxy-andrographolide derivatives as potent anti-cancer agents” (Bioorg Med Chem Lett, 2017)
# Key:
# Assay type in all cases: functional
# HL-60(TB) = assay: Anticancer activity against human HL-60(TB) cells assessed as cell growth at 10 uM after 48 hrs by sulforhodamine B assay relative to control; settings: HL-60, 48 h, read-out: Activity
# Procedure, shortened: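 NCI-60 human tumour panel single-dose screen: cells exposed to 10 µM compound for 48 h. Growth end point read with sulforhodamine B protein-binding dye. Expressed as percent growth of treated cells versus untreated control cells.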
# MOLT-4 = assay: Anticancer activity against human MOLT4 cells assessed as cell growth at 10 uM after 48 hrs by sulforhodamine B assay relative to control; settings: MOLT-4, 48 h, read-out: Activity
# Procedure, shortened: (§1)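 Single-dose NCI-60 panel screen: compound added at 10 µM and the culture incubated 48 h. The end point was read by protein staining with sulforhodamine B. The value is percent growth of treated cells relative to untreated control cells, reported as a mean graph across the panel.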
# A549 = assay: Anticancer activity against human A549/ATCC cells assessed as cell growth at 10 uM after 48 hrs by sulforhodamine B assay relative to control; settings: A549, 48 h, read-out: Activity; procedure, shortened: as §1
# HOP-62 = assay: Anticancer activity against human HOP62 cells assessed as cell growth at 10 uM after 48 hrs by sulforhodamine B assay relative to control; settings: HOP-62, 48 h, read-out: Activity; procedure, shortened: as §1
# NCI-H322M = assay: Anticancer activity against human NCI-H322M cells assessed as cell growth at 10 uM after 48 hrs by sulforhodamine B assay relative to control; settings: read-out: Activity; procedure, shortened: as §1
# NCI-H460 = assay: Anticancer activity against human NCI-H460 cells assessed as cell growth at 10 uM after 48 hrs by sulforhodamine B assay relative to control; settings: NCI-H460, 48 h, read-out: Activity; procedure, shortened: as §1
# NCI-H522 = assay: Anticancer activity against human NCI-H522 cells assessed as cell growth at 10 uM after 48 hrs by sulforhodamine B assay relative to control; settings: NCI-H522, 48 h, read-out: Activity; procedure, shortened: as §1
# HCC 2998 = assay: Anticancer activity against human HCC2998 cells assessed as cell growth at 10 uM after 48 hrs by sulforhodamine B assay relative to control; settings: HCC 2998, 48 h, read-out: Activity; procedure, shortened: as §1
# HCT-116 [1] = assay: Anticancer activity against human HCT116 cells assessed as cell growth at 10 uM after 48 hrs by sulforhodamine B assay relative to control; settings: HCT-116, 48 h, read-out: Activity; procedure, shortened: as §1
# KM12 = assay: Anticancer activity against human KM12 cells assessed as cell growth at 10 uM after 48 hrs by sulforhodamine B assay relative to control; settings: KM12, 48 h, read-out: Activity; procedure, shortened: as §1
# SF-268 = assay: Anticancer activity against human SF268 cells assessed as cell growth at 10 uM after 48 hrs by sulforhodamine B assay relative to control; settings: SF-268, 48 h, read-out: Activity; procedure, shortened: as §1
# Malme-3M = assay: Anticancer activity against human MALME-3M cells assessed as cell growth at 10 uM after 48 hrs by sulforhodamine B assay relative to control; settings: read-out: Activity; procedure, shortened: as §1
# SK-MEL-2 = assay: Anticancer activity against human SK-MEL-2 cells assessed as cell growth at 10 uM after 48 hrs by sulforhodamine B assay relative to control; settings: SK-MEL-2, 48 h, read-out: Activity; procedure, shortened: as §1
# UACC-62 = assay: Anticancer activity against human UACC62 cells assessed as cell growth at 10 uM after 48 hrs by sulforhodamine B assay relative to control; settings: UACC-62, 48 h, read-out: Activity
# Procedure, shortened: (§2)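 NCI-60 single-dose screen: compound added at 10 µM, cultures incubated 48 h. End point by sulforhodamine B protein-binding dye. Value reported as percent growth of treated cells relative to untreated control cells.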
# IGROV-1 = assay: Anticancer activity against human IGROV1 cells assessed as cell growth at 10 uM after 48 hrs by sulforhodamine B assay relative to control; settings: IGROV-1, 48 h, read-out: Activity; procedure, shortened: as §1
# OVCAR-4 = assay: Anticancer activity against human OVCAR4 cells assessed as cell growth at 10 uM after 48 hrs by sulforhodamine B assay relative to control; settings: OVCAR-4, 48 h, read-out: Activity; procedure, shortened: as §1
# OVCAR-5 = assay: Anticancer activity against human OVCAR5 cells assessed as cell growth at 10 uM after 48 hrs by sulforhodamine B assay relative to control; settings: OVCAR-5, 48 h, read-out: Activity; procedure, shortened: as §1
# OVCAR-8 = assay: Anticancer activity against human OVCAR8 cells assessed as cell growth at 10 uM after 48 hrs by sulforhodamine B assay relative to control; settings: OVCAR-8, 48 h, read-out: Activity; procedure, shortened: as §1
# 786-0 = assay: Anticancer activity against human 786-0 cells assessed as cell growth at 10 uM after 48 hrs by sulforhodamine B assay relative to control; settings: 786-0, 48 h, read-out: Activity; procedure, shortened: as §1
# A498 = assay: Anticancer activity against human A498 cells assessed as cell growth at 10 uM after 48 hrs by sulforhodamine B assay relative to control; settings: A498, 48 h, read-out: Activity; procedure, shortened: as §1
# RXF 393 = assay: Anticancer activity against human RXF393 cells assessed as cell growth at 10 uM after 48 hrs by sulforhodamine B assay relative to control; settings: RXF 393, 48 h, read-out: Activity; procedure, shortened: as §1
# SN12C = assay: Anticancer activity against human SN12C cells assessed as cell growth at 10 uM after 48 hrs by sulforhodamine B assay relative to control; settings: read-out: Activity; procedure, shortened: as §1
# TK-10 = assay: Anticancer activity against human TK10 cells assessed as cell growth at 10 uM after 48 hrs by sulforhodamine B assay relative to control; settings: TK-10, 48 h, read-out: Activity; procedure, shortened: as §2
# DU-145 = assay: Anticancer activity against human DU145 cells assessed as cell growth at 10 uM after 48 hrs by sulforhodamine B assay relative to control; settings: DU-145, 48 h, read-out: Activity; procedure, shortened: as §1
# T47D = assay: Anticancer activity against human T47D cells assessed as cell growth at 10 uM after 48 hrs by sulforhodamine B assay relative to control; settings: read-out: Activity; procedure, shortened: as §2
# EKVX = assay: Growth inhibition of human EKVX cells incubated for 48 hrs by sulforhodamine B assay; settings: for CC50: read-out: LC50 (the source's name)
# Procedure, shortened: (§3)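 NCI-60 five-dose screen at 0.01, 0.1, 1, 10 and 100 µM, 48 h incubation, sulforhodamine B end point. GI50 (50% decrease in net growth), TGI (total growth inhibition) and LC50 (net 50% loss of initial cells) taken from log concentration versus % growth inhibition curves.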
# HCT-116 [2] = assay: Growth inhibition of human HCT116 cells incubated for 48 hrs by sulforhodamine B assay; settings: HCT-116, 48 h; for CC50: read-out: LC50 (the source's name); procedure, shortened: as §3
# SF-295 = assay: Growth inhibition of human SF295 cells incubated for 48 hrs by sulforhodamine B assay; settings: SF-295, 48 h; for CC50: read-out: LC50 (the source's name)
# Procedure, shortened: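 NCI 60 human tumour cell line panel, five-dose study at 0.01, 0.1, 1, 10 and 100 µM, 48 h incubation. Sulforhodamine B protein-binding dye end point. GI50 (50% decrease in net cell growth), TGI (total growth inhibition) and LC50 (net 50% loss of initial cells) read from log concentration versus % growth inhibition curves.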
Structure (SMILES),growth at 10 µM (HL-60(TB)),growth at 10 µM (MOLT-4),growth at 10 µM (A549),growth at 10 µM (HOP-62),growth at 10 µM (NCI-H322M),growth at 10 µM (NCI-H460),growth at 10 µM (NCI-H522),growth at 10 µM (HCC 2998),growth at 10 µM (HCT-116 [1]),growth at 10 µM (KM12),growth at 10 µM (SF-268),growth at 10 µM (Malme-3M),growth at 10 µM (SK-MEL-2),growth at 10 µM (UACC-62),growth at 10 µM (IGROV-1),growth at 10 µM (OVCAR-4),growth at 10 µM (OVCAR-5),growth at 10 µM (OVCAR-8),growth at 10 µM (786-0),growth at 10 µM (A498),other results
C=C1CC[C@@H]2[C@](C)(COC(C)=O)[C@H](OC(C)=O)CC[C@@]2(C)[C@H]1CC(Nc1ccc(S(=O)(=O)Nc2nc(C)cc(C)n2)cc1)C1=CCOC1=O (stereo partly specified),21.7%,24.6%,65.3%,103%,97.2%,90.3%,22%,100%,39.2%,64.7%,93.3%,96.3%,88.5%,32.9%,81.5%,65%,103%,62%,103%,85.3%,growth at 10 µM (RXF 393): 85.1%; growth at 10 µM (SN12C): 38.2%; growth at 10 µM (TK-10): 111%; growth at 10 µM (DU-145): 82.3%; growth at 10 µM (T47D): 68.8%
C=C1CC[C@@H]2[C@](C)(COC(C)=O)[C@H](OC(C)=O)CC[C@@]2(C)[C@H]1CC(Nc1ccc(S(=O)(=O)Nc2ncccn2)cc1)C1=CCOC1=O (stereo partly specified),-17.2%,-8.69%,44.7%,126%,50.9%,18.1%,-67.7%,32%,-55%,-13.2%,18.3%,-4.93%,41.9%,3.93%,7.21%,42.7%,-1.98%,3.81%,-10.1%,79%,GI50 (EKVX): 8.18 µM; TGI (EKVX): 20.6 µM; CC50 (EKVX): 45.6 µM; GI50 (HCT-116 [2]): 0.87 µM; TGI (HCT-116 [2]): 2.49 µM; CC50 (HCT-116 [2]): 6.51 µM; GI50 (SF-295): 6.07 µM; TGI (SF-295): 18.7 µM; CC50 (SF-295): 44.6 µM; growth at 10 µM (RXF 393): -70%; growth at 10 µM (SN12C): 7.64%; growth at 10 µM (TK-10): 35.1%; growth at 10 µM (DU-145): 14.9%; growth at 10 µM (T47D): 42.3%
C=C1CC[C@@H]2[C@](C)(COC(C)=O)[C@H](OC(C)=O)CC[C@@]2(C)[C@H]1CC(Nc1ccc(S(=O)(=O)Nc2nccc(C)n2)cc1)C1=CCOC1=O (stereo partly specified),-17.3%,-1.85%,63.4%,156%,64.8%,46.9%,-50.6%,68.2%,-32.2%,13.2%,43.2%,-0.7%,40.1%,24.2%,25.8%,32.3%,26.9%,10.5%,32.5%,96.8%,GI50 (EKVX): 13.9 µM; TGI (EKVX): 27.1 µM; CC50 (EKVX): 52.7 µM; GI50 (HCT-116 [2]): 1.6 µM; TGI (HCT-116 [2]): 3.56 µM; CC50 (HCT-116 [2]): 7.96 µM; GI50 (SF-295): 12.4 µM; TGI (SF-295): 25.6 µM; CC50 (SF-295): 52.9 µM; growth at 10 µM (RXF 393): -38.3%; growth at 10 µM (SN12C): 25.1%; growth at 10 µM (TK-10): 83%; growth at 10 µM (DU-145): 38.5%; growth at 10 µM (T47D): 69.1%
C=C1CC[C@@H]2[C@](C)(COC(C)=O)[C@H](OC(C)=O)CC[C@@]2(C)[C@H]1CC(Nc1ccc(S(=O)(=O)Nc2cc(C)on2)cc1)C1=CCOC1=O (stereo partly specified),-2.05%,-7.86%,72.2%,60.2%,80.4%,79.5%,-20.2%,68.3%,-1.13%,30.5%,67.3%,56.6%,63%,19.8%,62.6%,68.2%,52.2%,16.1%,89.8%,98.6%,GI50 (EKVX): 11 µM; TGI (EKVX): 25.9 µM; CC50 (EKVX): 60.8 µM; GI50 (HCT-116 [2]): 1.12 µM; TGI (HCT-116 [2]): 2.39 µM; CC50 (HCT-116 [2]): 5.1 µM; GI50 (SF-295): 8.13 µM; TGI (SF-295): 21 µM; CC50 (SF-295): 47.7 µM; growth at 10 µM (RXF 393): 29.8%; growth at 10 µM (SN12C): 31.8%; growth at 10 µM (TK-10): 58.4%; growth at 10 µM (DU-145): 71.1%; growth at 10 µM (T47D): 63.6%
C=C1CC[C@@H]2[C@](C)(COC(C)=O)[C@H](OC(C)=O)CC[C@@]2(C)[C@H]1CC(Nc1ccc(S(=O)(=O)Nc2ccc(Cl)nn2)cc1)C1=CCOC1=O (stereo partly specified),-17.5%,0.4%,61.6%,47.9%,57%,14.5%,-34.5%,88.5%,-34.1%,27%,43.3%,55.3%,58.3%,-50%,43.3%,30.9%,44.6%,16.9%,58.8%,89%,GI50 (EKVX): 4.53 µM; TGI (EKVX): 17 µM; CC50 (EKVX): 41.3 µM; GI50 (HCT-116 [2]): 1.08 µM; TGI (HCT-116 [2]): 2.32 µM; CC50 (HCT-116 [2]): 4.96 µM; GI50 (SF-295): 3.28 µM; TGI (SF-295): 12.6 µM; CC50 (SF-295): 35.6 µM; growth at 10 µM (RXF 393): -13.4%; growth at 10 µM (SN12C): -27.6%; growth at 10 µM (TK-10): 69.8%; growth at 10 µM (DU-145): 40.2%; growth at 10 µM (T47D): 34.1%
